Laboratory results reported in ChEMBL document CHEMBL1129436, “Novel peptidyl alpha-keto amide inhibitors of calpains and other cysteine proteases” (J Med Chem, 1996).

Columns and labels:
Cathepsin B [1] = biological target: Cathepsin B (Bos taurus, UniProt P07688); assay: Inhibition of bovine cathepsin B
In short: (§1)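 Bovine or human cathepsin B, assayed in 20 mM sodium acetate, pH 5.2, with 0.5 mM dithiothreitol and 2% DMSO. The two enzyme sources were used interchangeably. Ki was taken from Dixon plots, with triplicate assays plotted as 1/v versus inhibitor concentration.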

Cathepsin B [2] = biological target: Cathepsin B (Homo sapiens, UniProt P07858); assay: Inhibition of human cathepsin B; in short: as §1
[3] = biological target: T1, Calpain-1 catalytic subunit (Homo sapiens, UniProt P07384); assay: Inhibition of the cysteine protease human Calpain 1
T1 sequence (P07384 whole entry): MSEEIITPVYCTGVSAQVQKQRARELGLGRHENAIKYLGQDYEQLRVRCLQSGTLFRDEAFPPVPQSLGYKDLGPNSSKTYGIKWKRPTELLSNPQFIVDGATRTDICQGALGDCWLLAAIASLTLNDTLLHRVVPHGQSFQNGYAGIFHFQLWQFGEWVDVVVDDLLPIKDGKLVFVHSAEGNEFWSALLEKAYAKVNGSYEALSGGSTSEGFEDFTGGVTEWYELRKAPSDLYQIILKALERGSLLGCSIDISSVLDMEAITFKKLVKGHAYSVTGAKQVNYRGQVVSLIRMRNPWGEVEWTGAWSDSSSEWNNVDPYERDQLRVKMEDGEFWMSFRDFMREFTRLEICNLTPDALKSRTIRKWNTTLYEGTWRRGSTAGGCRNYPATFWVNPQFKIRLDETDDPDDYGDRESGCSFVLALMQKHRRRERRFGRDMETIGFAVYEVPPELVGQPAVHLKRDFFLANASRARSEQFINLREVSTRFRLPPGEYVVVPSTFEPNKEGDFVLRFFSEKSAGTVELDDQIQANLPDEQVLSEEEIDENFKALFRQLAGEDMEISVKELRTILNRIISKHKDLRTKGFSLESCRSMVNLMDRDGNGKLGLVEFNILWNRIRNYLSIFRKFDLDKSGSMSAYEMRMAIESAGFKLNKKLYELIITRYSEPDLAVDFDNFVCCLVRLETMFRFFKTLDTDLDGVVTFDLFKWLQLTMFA
In short: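 Calpain assay in 25 mM Tris, pH 8.0, with 10 mM CaCl₂ and 5% DMSO. […] hydrolysis was read as initial velocity (t = 30-60 s) after a 30 s delay, at room temperature. Five or more inhibitor concentrations (not above 2 × K_obs) were used at two fixed substrate levels. Ki came from Dixon plots (1/v vs I) averaged over triplicates.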
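For IC in this document: measured as membrane permeability of platelets.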

## CCNC(=O)C(=O)C(CC)NC(=O)C(CC(C)C)NC(=O)c1ccc2ccccc2n1 (centres undefined)
Cathepsin B [1]
  Ki: 96 nM

## CCC(NC(=O)C(CC(C)C)NC(=O)OCc1ccccc1)C(=O)C(=O)NCCc1cccc(OC)c1 (centres undefined)
Cathepsin B [2]
  Ki: 310 nM
[3]
  Ki: 110 nM

## CCC(NC(=O)C(CC(C)C)NC(=O)OCc1ccccc1)C(=O)C(=O)NCC(O)c1ccc(N(C)C)cc1 (centres undefined)
[3]
  Ki: 330 nM
Cathepsin B [1]
  Ki: 72 nM

## CC(C)CC(NC(=O)OCc1ccccc1)C(=O)NC(Cc1ccccc1)C(=O)C(=O)NCC(O)c1cccc(Oc2ccc(Cl)c(Cl)c2)c1 (centres undefined)
[3]
  Ki: 590 nM
Cathepsin B [1]
  Ki: 640 nM

## CC(C)CC(NC(=O)OCc1ccccc1)C(=O)NC(Cc1ccccc1)C(=O)C(=O)NCC(O)c1ccc(Oc2ccccc2)cc1 (centres undefined)
[3]
  Ki: 200 nM
Cathepsin B [1]
  Ki: 2100 nM

## CCC(NC(=O)C(CC(C)C)NC(=O)OCc1ccccc1)C(=O)C(=O)NCC(O)c1ccc(OC)cc1 (centres undefined)
[3]
  Ki: 240 nM
Cathepsin B [1]
  Ki: 120 nM

## CCC(NC(=O)C(CC(C)C)NC(=O)OCc1ccccc1)C(=O)C(=O)NCC(O)c1ccc(OCc2ccccc2)c(OCc2ccccc2)c1 (centres undefined)
[3]
  Ki: 230 nM
Cathepsin B [1]
  Ki: 320 nM

## CCNC(=O)C(=O)C(CC)NC(=O)C(CC(C)C)NC(=O)CCc1ccccc1 (centres undefined)
[3]
  Ki: 1900 nM
Cathepsin B [1]
  Ki: 220 nM

## CCNC(=O)C(=O)C(CC)NC(=O)C(CC(C)C)NC(=O)c1cccnc1 (centres undefined)
[3]
  Ki: 1300 nM
Cathepsin B [1]
  Ki: 880 nM

## CC(C)CC(NC(=O)OCc1ccccc1)C(=O)NC(Cc1ccccc1)C(=O)C(=O)NCc1ccc2ccccc2n1 (centres undefined)
Cathepsin B [2]
  Ki: 340 nM
[3]
  Ki: 110 nM

## CCCC(NC(=O)C(CC(C)C)NC(=O)OCc1ccccc1)C(=O)C(=O)NCC(O)c1ccccc1 (centres undefined)
[3]
  Ki: 7800 nM
Cathepsin B [1]
  Ki: 3400 nM

## CCC(NC(=O)C(CC(C)C)NC(=O)OCc1ccccc1)C(=O)C(=O)NCCCN1CCc2ccccc2C1 (centres undefined)
Cathepsin B [2]
  Ki: 8000 nM
[3]
  Ki: 310 nM

## CCC(NC(=O)C(CC(C)C)NC(=O)OCc1ccccc1)C(=O)C(=O)NCC(OC)OC (centres undefined)
Cathepsin B [1]
  Ki: 190 nM

## CCC(NC(=O)C(CC(C)C)NC(=O)OCc1ccccc1)C(=O)C(=O)NCC(O)c1ccc2ccccc2c1 (centres undefined)
[3]
  Ki: 350 nM
Cathepsin B [1]
  Ki: 63 nM

## CC(C)CC(NC(=O)C(c1ccccc1)c1ccccc1)C(=O)NC(Cc1ccccc1)C(=O)C(=O)NCCCN1CCOCC1 (centres undefined)
Cathepsin B [2]
  Ki: 3800 nM
[3]
  Ki: 760 nM

## CC(C)CC(NC(=O)OCc1ccccc1)C(=O)NC(Cc1ccccc1)C(=O)C(=O)NCC(O)c1ccc(OCc2ccccc2)cc1 (centres undefined)
Cathepsin B [1]
  Ki: 380 nM

## CC(C)CC(NC(=O)OCc1ccccc1)C(=O)NC(Cc1ccccc1)C(=O)C(=O)NCCCN1CCc2ccccc2C1 (centres undefined)
Cathepsin B [2]
  Ki: 4500 nM
[3]
  Ki: 220 nM

## CCC(NC(=O)C(CC(C)C)NC(=O)OCc1ccccc1)C(=O)C(=O)NCC(O)c1c(F)c(F)c(F)c(F)c1F (centres undefined)
[3]
  Ki: 50 nM
Cathepsin B [1]
  Ki: 150 nM

## CCNC(=O)C(=O)C(CC)NC(=O)C(CC(C)C)NC(=O)c1ccco1 (centres undefined)
[3]
  Ki: 850 nM
Cathepsin B [1]
  Ki: 1200 nM

## CCC(NC(=O)C(CC(C)C)NC(=O)OCc1ccccc1)C(=O)C(=O)NCC(O)c1cccc(Oc2ccccc2)c1 (centres undefined)
[3]
  Ki: 900 nM
Cathepsin B [1]
  Ki: 120 nM

## CCC(NC(=O)C(CC(C)C)NC(=O)OCc1ccccc1)C(=O)C(=O)NCCCn1ccnc1 (centres undefined)
Cathepsin B [2]
  Ki: 9900 nM
[3]
  Ki: 290 nM

## CCCNC(=O)C(=O)C(CC)NC(=O)C(CC(C)C)NC(=O)OCc1ccccc1 (centres undefined)
Rattus norvegicus
  IC: 70 µM

## CCC(NC(=O)C(CC(C)C)NC(=O)OCc1ccccc1)C(=O)C(=O)NCCc1cccn1C (centres undefined)
Cathepsin B [2]
  Ki: 1200 nM

## CCNC(=O)C(=O)C(CC)NC(=O)C(CC(C)C)NC(=O)N1CCOCC1 (centres undefined)
[3]
  Ki: 7900 nM
Cathepsin B [1]
  Ki: 4300 nM

## CC(C)CC(NC(=O)OCc1ccccc1)C(=O)NC(Cc1ccccc1)C(=O)C(=O)NCc1ccccn1 (centres undefined)
Cathepsin B [2]
  Ki: 800 nM
[3]
  Ki: 650 nM

## CCOC(CNC(=O)C(=O)C(CC)NC(=O)C(CC(C)C)NC(=O)OCc1ccccc1)OCC (centres undefined)
Cathepsin B [1]
  Ki: 110 nM

## CCC(NC(=O)C(CC(C)C)NC(=O)OCc1ccccc1)C(=O)C(=O)NCCc1ccccn1 (centres undefined)
Rattus norvegicus
  IC: 70 µM
[3]
  Ki: 410 nM

## CCC(NC(=O)C(CC(C)C)NC(=O)OCc1ccccc1)C(=O)C(=O)NCC(O)c1cccc(Oc2ccc(Cl)c(Cl)c2)c1 (centres undefined)
[3]
  Ki: 270 nM
Cathepsin B [1]
  Ki: 100 nM

## CCC(NC(=O)C(CC(C)C)NC(=O)OCc1ccccc1)C(=O)C(=O)NCC(O)c1cccc(Oc2cccc(C(F)(F)F)c2)c1 (centres undefined)
[3]
  Ki: 70 nM
Cathepsin B [1]
  Ki: 300 nM

## CCC(NC(=O)C(CC(C)C)NC(=O)OCc1ccccc1)C(=O)C(=O)NCc1nccc2ccccc12 (centres undefined)
Cathepsin B [2]
  Ki: 300 nM
[3]
  Ki: 250 nM
